From paper PMC8317200 (Journal of medicinal chemistry, 2020)
Residues, ends and D or L forms follow the SMILES beside them. *: point of attachment. Adamantane1carbonyl = O=C(C12CC3CC(CC(C3)C1)C2)*; NH(1-Adamantyl) = C1C2CC3CC1CC(N*)(C2)C3; Cbz = O=C(OCc1ccccc1)*; Bz = O=C(c1ccccc1)*; OtBu = CC(C)(C)O*; OAll = C=CCO*; OPr = CCCO*

T1: FGF14 (Homo sapiens, UniProt Q92915)
T1 sequence (Q92915 64-252 isoform Q92915-2): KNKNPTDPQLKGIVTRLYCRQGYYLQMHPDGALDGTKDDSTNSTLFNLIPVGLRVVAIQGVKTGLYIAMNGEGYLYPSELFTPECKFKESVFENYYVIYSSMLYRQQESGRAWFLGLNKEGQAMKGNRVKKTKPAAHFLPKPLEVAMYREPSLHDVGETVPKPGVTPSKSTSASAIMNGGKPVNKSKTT

T2: FGF14:Nav1.6 complex (Homo sapiens, UniProt Q92915)
T2 sequence (Q92915 1-252 isoform Q92915-2): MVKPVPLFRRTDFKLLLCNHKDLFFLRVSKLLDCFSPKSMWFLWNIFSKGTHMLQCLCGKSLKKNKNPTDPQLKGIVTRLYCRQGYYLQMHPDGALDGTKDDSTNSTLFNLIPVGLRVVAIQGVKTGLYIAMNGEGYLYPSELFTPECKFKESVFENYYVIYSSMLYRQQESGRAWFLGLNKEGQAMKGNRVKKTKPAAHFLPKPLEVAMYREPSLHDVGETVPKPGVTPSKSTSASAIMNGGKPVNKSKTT

B1: fibroblast growth factor 14 (FGF14), aa 64–252 (domain or fragment, human, UniProt Q92915-2 64-252, looked up)
chain: KNKNPTDPQLKGIVTRLYCRQGYYLQMHPDGALDGTKDDSTNSTLFNLIPVGLRVVAIQGVKTGLYIAMNGEGYLYPSELFTPECKFKESVFENYYVIYSSMLYRQQESGRAWFLGLNKEGQAMKGNRVKKTKPAAHFLPKPLEVAMYREPSLHDVGETVPKPGVTPSKSTSASAIMNGGKPVNKSKTT
B2: FGF14: purified recombinant human fibroblast growth factor 14 protein flown over Nav1.6 C-terminal tail in SPR (protein)
chain: KNKNPTDPQLKGIVTRLYCRQGYYLQMHPDGALDGTKDDSTNSTLFNLIPVGLRVVAIQGVKTGLYIAMNGEGYLYPSELFTPECKFKESVFENYYVIYSSMLYRQQESGRAWFLGLNKEGQAMKGNRVKKTKPAAHFLPKPLEVAMYREPSLHDVGETVPKPGVTPSKSTSASAIMNGGKPVNKSKTT
modifications: left off: His6, N-terminal, state not stated
B3: Nav1.6 C-terminal tail, aa 1767–1912 (domain or fragment, human, UniProt Q9UQD0-1 1767-1912, looked up)
chain: ENFSVATEESADPLSEDDFETFYEIWEKFDPDATQFIEYCKLADFADALEHPLRVPKPNTIELIAMDLPMVSGDRIHCLDILFAFTKRVLGDSGELDILRQQMEERFVASNPSKVSYEPITTTLRRKQEEVSAVVLQRAYRGHLAR

Legend:
Nav1.1 channels = Nav1.1 channels (Homo sapiens, UniProt P35498); test: Whole-cell patch-clamp electrophysiology in HEK-Nav1.1 cells; type: cell-based
Nav1.6 C-terminal tail = Nav1.6 C-terminal tail (Homo sapiens, UniProt Q9UQD0); test: Surface plasmon resonance; type: binding; conditions: for koff: read-out: koff Nav1.6 C-terminal tail; for kon: read-out: kon Nav1.6 C-terminal tail
FGF14 = biological target: T1, FGF14; test: Surface plasmon resonance; type: binding; conditions: for koff: read-out: koff FGF14; for kon: read-out: kon FGF14
Nav1.2 channels = Nav1.2 channels (Homo sapiens, UniProt Q99250); test: Whole-cell patch-clamp electrophysiology in HEK-Nav1.2 cells; type: cell-based
Nav1.2 channels, sequence (Q99250 whole entry): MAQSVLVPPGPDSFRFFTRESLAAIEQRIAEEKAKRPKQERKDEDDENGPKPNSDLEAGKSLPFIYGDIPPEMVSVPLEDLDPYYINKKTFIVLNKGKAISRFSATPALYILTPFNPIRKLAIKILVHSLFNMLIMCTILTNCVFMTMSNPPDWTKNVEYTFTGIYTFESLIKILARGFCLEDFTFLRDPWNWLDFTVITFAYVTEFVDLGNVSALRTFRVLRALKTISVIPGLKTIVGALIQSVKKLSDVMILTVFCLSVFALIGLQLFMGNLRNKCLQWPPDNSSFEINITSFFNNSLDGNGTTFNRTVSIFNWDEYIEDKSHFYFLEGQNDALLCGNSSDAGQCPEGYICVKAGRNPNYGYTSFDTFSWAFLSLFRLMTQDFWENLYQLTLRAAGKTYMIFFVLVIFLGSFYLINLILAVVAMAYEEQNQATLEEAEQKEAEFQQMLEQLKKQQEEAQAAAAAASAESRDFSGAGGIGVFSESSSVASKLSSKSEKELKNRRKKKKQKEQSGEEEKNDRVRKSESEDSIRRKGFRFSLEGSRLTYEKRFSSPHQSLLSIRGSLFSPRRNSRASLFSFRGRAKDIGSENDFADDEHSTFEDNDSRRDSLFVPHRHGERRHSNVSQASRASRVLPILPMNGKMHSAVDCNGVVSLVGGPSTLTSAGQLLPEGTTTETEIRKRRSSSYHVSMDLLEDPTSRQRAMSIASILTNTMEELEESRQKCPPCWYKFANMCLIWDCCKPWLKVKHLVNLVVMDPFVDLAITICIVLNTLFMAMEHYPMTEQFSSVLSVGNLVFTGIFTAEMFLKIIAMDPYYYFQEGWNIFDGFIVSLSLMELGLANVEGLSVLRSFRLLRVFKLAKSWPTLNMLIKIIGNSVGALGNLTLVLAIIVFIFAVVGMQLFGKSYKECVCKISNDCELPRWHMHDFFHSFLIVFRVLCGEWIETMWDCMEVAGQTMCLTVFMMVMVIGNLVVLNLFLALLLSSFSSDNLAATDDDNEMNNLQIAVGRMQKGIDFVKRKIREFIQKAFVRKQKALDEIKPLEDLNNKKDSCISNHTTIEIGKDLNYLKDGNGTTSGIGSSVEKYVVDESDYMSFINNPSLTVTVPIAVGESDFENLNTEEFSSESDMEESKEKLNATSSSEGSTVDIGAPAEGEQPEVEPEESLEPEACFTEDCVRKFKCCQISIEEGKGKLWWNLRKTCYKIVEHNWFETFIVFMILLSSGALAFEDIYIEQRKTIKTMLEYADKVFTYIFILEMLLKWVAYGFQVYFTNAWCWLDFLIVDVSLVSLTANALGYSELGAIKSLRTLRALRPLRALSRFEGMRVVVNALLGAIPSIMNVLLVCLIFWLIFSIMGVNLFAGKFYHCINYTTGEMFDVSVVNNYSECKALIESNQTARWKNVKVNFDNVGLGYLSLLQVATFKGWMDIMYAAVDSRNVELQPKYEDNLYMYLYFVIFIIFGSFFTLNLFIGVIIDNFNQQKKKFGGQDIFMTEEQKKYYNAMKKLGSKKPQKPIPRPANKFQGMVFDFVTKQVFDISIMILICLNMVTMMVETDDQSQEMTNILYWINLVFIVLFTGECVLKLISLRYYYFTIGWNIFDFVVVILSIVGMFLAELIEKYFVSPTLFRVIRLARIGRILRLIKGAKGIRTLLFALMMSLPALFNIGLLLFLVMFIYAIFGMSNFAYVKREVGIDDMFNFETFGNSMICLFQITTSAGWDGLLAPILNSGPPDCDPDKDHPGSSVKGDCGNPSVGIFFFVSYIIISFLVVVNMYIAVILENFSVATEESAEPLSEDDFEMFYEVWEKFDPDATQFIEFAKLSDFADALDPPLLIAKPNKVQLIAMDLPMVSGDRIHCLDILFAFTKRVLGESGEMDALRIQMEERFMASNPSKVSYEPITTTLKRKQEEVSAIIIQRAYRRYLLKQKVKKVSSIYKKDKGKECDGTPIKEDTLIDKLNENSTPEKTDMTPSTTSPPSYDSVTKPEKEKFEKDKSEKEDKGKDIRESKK

[1] = biological target: human Nav1.6 (HEK-Nav1.6) channels (Homo sapiens, UniProt Q9UQD0); type: cell-based; conditions: 30 μM; absence of FGF14
human Nav1.6 (HEK-Nav1.6) channels, sequence (Q9UQD0 whole entry): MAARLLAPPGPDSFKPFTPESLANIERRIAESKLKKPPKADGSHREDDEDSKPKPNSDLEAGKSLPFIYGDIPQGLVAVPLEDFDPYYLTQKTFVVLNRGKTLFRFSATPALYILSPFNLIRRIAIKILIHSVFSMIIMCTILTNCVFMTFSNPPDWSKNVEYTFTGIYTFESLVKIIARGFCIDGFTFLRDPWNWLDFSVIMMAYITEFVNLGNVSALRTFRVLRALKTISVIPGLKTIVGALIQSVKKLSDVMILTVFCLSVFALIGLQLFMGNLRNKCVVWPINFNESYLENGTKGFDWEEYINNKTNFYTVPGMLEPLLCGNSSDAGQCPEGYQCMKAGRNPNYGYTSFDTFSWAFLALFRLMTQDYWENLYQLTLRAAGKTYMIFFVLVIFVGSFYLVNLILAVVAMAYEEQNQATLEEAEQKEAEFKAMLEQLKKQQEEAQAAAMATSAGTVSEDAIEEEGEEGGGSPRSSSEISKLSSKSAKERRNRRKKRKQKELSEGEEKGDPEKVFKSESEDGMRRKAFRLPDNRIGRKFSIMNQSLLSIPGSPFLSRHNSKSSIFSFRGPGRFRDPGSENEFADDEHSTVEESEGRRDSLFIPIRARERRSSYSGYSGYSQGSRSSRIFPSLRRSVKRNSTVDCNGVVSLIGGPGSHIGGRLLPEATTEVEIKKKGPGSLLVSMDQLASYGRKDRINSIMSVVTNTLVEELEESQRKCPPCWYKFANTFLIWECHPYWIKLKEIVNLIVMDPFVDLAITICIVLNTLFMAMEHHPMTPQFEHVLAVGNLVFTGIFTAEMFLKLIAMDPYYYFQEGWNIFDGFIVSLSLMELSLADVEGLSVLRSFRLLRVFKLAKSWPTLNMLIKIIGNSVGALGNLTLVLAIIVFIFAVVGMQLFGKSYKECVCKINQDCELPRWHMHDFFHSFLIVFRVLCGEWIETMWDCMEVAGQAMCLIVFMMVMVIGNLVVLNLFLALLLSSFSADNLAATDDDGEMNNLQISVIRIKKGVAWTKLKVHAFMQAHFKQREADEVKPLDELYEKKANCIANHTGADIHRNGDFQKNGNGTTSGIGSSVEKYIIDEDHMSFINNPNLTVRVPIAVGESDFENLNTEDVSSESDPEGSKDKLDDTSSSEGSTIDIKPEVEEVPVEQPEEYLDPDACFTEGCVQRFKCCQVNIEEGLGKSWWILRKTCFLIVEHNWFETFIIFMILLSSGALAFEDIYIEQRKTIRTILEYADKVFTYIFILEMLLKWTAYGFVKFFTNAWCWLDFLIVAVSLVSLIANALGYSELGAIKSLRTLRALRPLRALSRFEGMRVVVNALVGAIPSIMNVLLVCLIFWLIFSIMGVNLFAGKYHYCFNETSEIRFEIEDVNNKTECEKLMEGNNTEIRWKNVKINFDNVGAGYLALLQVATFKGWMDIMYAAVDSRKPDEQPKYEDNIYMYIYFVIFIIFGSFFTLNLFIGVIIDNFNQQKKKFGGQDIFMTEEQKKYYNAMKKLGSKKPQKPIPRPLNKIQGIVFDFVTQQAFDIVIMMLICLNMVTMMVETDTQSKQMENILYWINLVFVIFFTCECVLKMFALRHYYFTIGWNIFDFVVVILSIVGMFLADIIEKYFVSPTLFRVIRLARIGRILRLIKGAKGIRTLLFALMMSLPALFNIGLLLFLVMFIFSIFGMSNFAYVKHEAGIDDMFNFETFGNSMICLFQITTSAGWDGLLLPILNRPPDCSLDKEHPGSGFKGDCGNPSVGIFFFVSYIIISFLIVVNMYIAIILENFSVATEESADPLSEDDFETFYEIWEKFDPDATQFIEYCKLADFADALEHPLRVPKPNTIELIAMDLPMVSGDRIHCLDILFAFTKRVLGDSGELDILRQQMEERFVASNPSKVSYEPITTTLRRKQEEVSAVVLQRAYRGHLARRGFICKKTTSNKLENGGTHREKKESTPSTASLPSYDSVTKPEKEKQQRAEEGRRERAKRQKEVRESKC
How it was run: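 HEK293 cells stably expressing human Nav1.6 were kept under 500 μg/mL G418 with no FGF14 transfection. They were washed and re-plated at very low density onto glass coverslips, and the test compound was applied at 30 μM. Whole-cell patch clamp used extracellular solution (mM): 140 NaCl, 3 KCl, 1 MgCl2, 1 CaCl2, 10 HEPES, 10 glucose.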

FGF14:Nav1.6 complex = biological target: T2, FGF14:Nav1.6 complex; test: Split-luciferase complementation assay; type: cell-based; conditions: 50 μM screening
[2] = biological target: B3; test: SPR
FGF14:Nav1.6 = FGF14:Nav1.6 (Homo sapiens, UniProt Q92915+Q9UQD0); test: SPR of FGF14 binding to Nav1.6 C-terminal tail, alone or in complex with 21a; conditions: FGF14 alone
How it was run: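 Recombinant human Nav1.6 C-terminal tail (aa 1763–1976, His-tagged, E. coli-expressed, purified by column chromatography) amine-coupled to a CM5 chip (934 RU). FGF14 at 15.6–1500 nM, complexed with 2.1% DMSO alone, was flowed over the chip at 25 °C and 50 μL/min. Injection 120 s, dissociation 150 s, then regeneration (600 mM NaCl, 5% DMSO). kon and koff came from a Langmuir 1:1 fit.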

[3] = biological target: B1; test: SPR

Row | Molecule | Binding to Nav1.6 C-terminal tail by SPR (in words) (Nav1.6 C-terminal tail) | koff (Nav1.6 C-terminal tail) [s⁻¹] | kon (Nav1.6 C-terminal tail) [M⁻¹ s⁻¹] | koff (FGF14) [s⁻¹] | kon (FGF14) [M⁻¹ s⁻¹] | Inhibitory activity against FGF14:Nav1.6 complex assembly (in words) (FGF14:Nav1.6 complex) | also measured
1 | COC(=O)[C@@H](NC(=O)[C@H](CCC(=O)OC(C)(C)C)NC(=O)[C@H](CC(C)C)NC(=O)[C@@H]1CCCN1C(=O)C12CC3CC(CC(C3)C1)C2)C(C)C [Compound 21a, tert-Butyl (S)-4-((S)-2-((S)-1-((3S,5S,7S)-adamantane-1-carbonyl)pyrrolidine-2-carboxamido)-4-methylpentanamido)-5-(((S)-1-methoxy-3-methyl-1-oxobutan-2-yl)amino)-5-oxopentanoate] (Adamantane1carbonyl-PLE(OtBu)V-OMe) | appreciable binding | 0.00357 | 62300 | 0.00933 | 4660 | – | Changes in the kinetic properties of Nav1.1 channels (Nav1.1 channels): no changes; Changes in the kinetic properties of Nav1.2 channels (Nav1.2 channels): no changes
2 | C=CCOC(=O)[C@@H](NC(=O)[C@H](CCC(=O)OC(C)(C)C)NC(=O)[C@H](CC(C)C)NC(=O)[C@@H]1CCCN1C(=O)C12CC3CC(CC(C3)C1)C2)C(C)C [Compound 23a, tert-Butyl (S)-4-((S)-2-((S)-1-((3S,5S,7S)-adamantane-1-carbonyl)pyrrolidine-2-carboxamido)-4-methylpentanamido)-5-(((S)-1-(allyloxy)-3-methyl-1-oxobutan-2-yl)amino)-5-oxopentanoate] (Adamantane1carbonyl-PLE(OtBu)V-OAll) | – | – | – | 0.00932 | 17900 | – | Effect on Nav1.6-mediated currents [1]: unaffected
3 | CCOC(=O)[C@@H](NC(=O)[C@H](CCC(=O)OC(C)(C)C)NC(=O)[C@H](CC(C)C)NC(=O)[C@@H]1CCCN1C(=O)C12CC3CC(CC(C3)C1)C2)C(C)C [Compound 23f, tert-Butyl (4S)-4-((2S)-2-((2S)-1-((1R,3R)-adamantane-1-carbonyl)pyrrolidine-2-carboxamido)-4-methylpentanamido)-5-(((S)-1-ethoxy-3-methyl-1-oxobutan-2-yl)amino)-5-oxopentanoate] (Adamantane1carbonyl-PLE(OtBu)V-OEt) | appreciable binding | 0.0122 | 2640 | 0.0205 | 217 | – | –
4 | CCCOC(=O)[C@@H](NC(=O)[C@H](CCC(=O)OC(C)(C)C)NC(=O)[C@H](CC(C)C)NC(=O)[C@@H]1CCCN1C(=O)C12CC3CC(CC(C3)C1)C2)C(C)C [Compound 23g, tert-Butyl (4S)-4-((2S)-2-((2S)-1-((1R,3R)-adamantane-1-carbonyl)pyrrolidine-2-carboxamido)-4-methylpentanamido)-5-(((S)-3-methyl-1-oxo-1-propoxybutan-2-yl)amino)-5-oxopentanoate] (Adamantane1carbonyl-PLE(OtBu)V-OPr) | appreciable binding | 0.0492 | 340 | 0.0204 | 289 | – | –
5 | COC(=O)[C@@H](NC(=O)[C@H](CCC(=O)OC(C)(C)C)NC(=O)[C@H](CC(C)C)NC(=O)[C@@H]1CCCN1C(C)=O)C(C)C [Compound 21c, tert-Butyl (S)-4-((S)-2-((S)-1-acetylpyrrolidine-2-carboxamido)-4-methylpentanamido)-5-(((S)-1-methoxy-3-methyl-1-oxobutan-2-yl)amino)-5-oxopentanoate] (Ac-PLE(OtBu)V-OMe) | – | – | – | – | – | markedly reduced inhibitory activity | –
6 | CC(C)C[C@H](NC(=O)[C@@H]1CCCN1C(=O)OCc1ccccc1)C(=O)N[C@@H](CCC(=O)OC(C)(C)C)C(=O)N[C@H](C(=O)NC12CC3CC(CC(C3)C1)C2)C(C)C [Compound 19h, Benzyl (S)-2-(((S)-1-(((S)-1-(((S)-1-(((3R,5R,7R)-adamantan-1-yl)amino)-3-methyl-1-oxobutan-2-yl)amino)-5-(tert-butoxy)-1,5-dioxopentan-2-yl)amino)-4-methyl-1-oxopentan-2-yl)carbamoyl)pyrrolidine-1-carboxylate] (Cbz-PLE(OtBu)V-{NH(1-Adamantyl)}) | – | – | – | – | – | minimal inhibitory activity | –
7 | CC(C)C[C@H](NC(=O)[C@@H]1CCCN1C(=O)c1ccccc1)C(=O)N[C@@H](CCC(=O)OC(C)(C)C)C(=O)N[C@H](C(N)=O)C(C)C [Compound 13a, tert-Butyl (S)-5-(((S)-1-amino-3-methyl-1-oxobutan-2-yl)amino)-4-((S)-2-((S)-1-benzoylpyrrolidine-2-carboxamido)-4-methylpentanamido)-5-oxopentanoate] (Bz-PLE(OtBu)V-NH2) | – | – | – | – | – | did not show any inhibitory activity | –
8 | B1 | – | – | – | – | – | – | KD with 10 μM 21a [2]: 1420 ± 135 nM
9 | B2 | – | – | – | – | – | – | koff of FGF14 binding to Nav1.6 C-terminal tail (FGF14:Nav1.6): 0.00171 ± 1.02e-05 s⁻¹; kon of FGF14 binding to Nav1.6 C-terminal tail (FGF14:Nav1.6): 21800 ± 160 M⁻¹ s⁻¹
10 | B3 | – | – | – | – | – | – | Kd [3]: 228 ± 57.5 nM; koff [3]: 0.00171 s⁻¹; kon [3]: 21800 M⁻¹ s⁻¹
